According to ChEMBL document CHEMBL1146552, “Cytotoxic diterpenes from Scoparia dulcis” (2003):
Counter-ions that a name gives are not always drawn. The source made the active and inactive calls. The rule behind the calls is not given here.

Assays:
SCL = assay: (§1) Cytotoxicity against human SCL cells by MTT assay; format: functional
Method in brief: (§2)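 Human stomach cancer cells grown in RPMI-1640 complete medium; test materials prepared and cells cultured in medium with 0.25% DMSO. Serial dilutions at 250, 125, 62.5, 31.25 and 15.63 μg/mL, three replicates per concentration. Percent mortality by MTT, with cells in medium or medium-DMSO taken as 100% survival; ED50 (μM) derived, mean ± standard error. Vinblastine sulfate and mitomycin C as positive controls.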

SCL37'6 = assay: (§3) Cytotoxicity against human SCL37'6 cells by MTT assay; format: functional; method in brief: as §2
SCL9 = assay: (§4) Cytotoxicity against human SCL9 cells by MTT assay; format: functional; method in brief: as §2
KATO III cell = assay: (§5) Cytotoxicity against human KATO III cells by MTT assay; format: functional; method in brief: as §2
NUGC-4 = assay: Cytotoxicity against human NUGC4 cells by MTT assay; format: functional; conditions: for EC50: read-out: ED50 (the source's name); method in brief: as §2
SCL-6 (Homo sapiens) = assay: Cytotoxicity against human SCL6 cells by MTT assay
[1] = as §1; format: functional; conditions: read-out: ED50 (the source's name); method in brief: as §2
[2] = Cytotoxicity against human SCL6 cells by MTT assay; format: functional; conditions: read-out: ED50 (the source's name); method in brief: as §2
[3] = as §3; format: functional; conditions: read-out: ED50 (the source's name); method in brief: as §2
[4] = as §4; format: functional; conditions: read-out: ED50 (the source's name); method in brief: as §2
[5] = as §5; format: functional, KATO III cell; conditions: read-out: ED50 (the source's name); method in brief: as §2

CC1(C)CC[C@]2(C)CC[C@]3(C)[C@H]4CC=C5[C@@H](CC[C@H](O)C5(C)C)[C@]4(C)CC[C@@]3(C)[C@@H]2C1
Activity (SCL): inactive | Activity (SCL37'6): inactive | Activity (SCL9): inactive | Activity (KATO III cell): inactive | Activity (NUGC-4): inactive | Activity (SCL-6 (Homo sapiens)): inactive

COc1ccc2[nH]c(=O)oc2c1
Activity (SCL): inactive | Activity (SCL37'6): inactive | Activity (SCL9): inactive | Activity (KATO III cell): inactive | Activity (NUGC-4): inactive | Activity (SCL-6 (Homo sapiens)): inactive

CO[C@@]12[C@H](COC(N)=O)C3=C(C(=O)C(C)=C(N)C3=O)N1C[C@@H]1N[C@@H]12 [MITOMYCIN]
EC50 [1]: 20.2 µM | EC50 [2]: 20.7 µM | EC50 [3]: 19 µM | EC50 [4]: 17.4 µM | EC50 [5]: 49 µM | EC50 (NUGC-4): 19.1 µM

C[C@@]12CC[C@]3(C1)[C@H](CC2=O)C[C@@H](OC(=O)c1ccccc1)[C@@H]1[C@]3(C)CCC[C@]1(C)C(=O)O [4-EPI-SCOPADULCIC ACID B]
EC50 [1]: 37 µM | EC50 [2]: 137 µM | EC50 [3]: 59.3 µM | EC50 [4]: 48.3 µM | EC50 [5]: 124 µM | EC50 (NUGC-4): 110 µM

C[C@@]12CC[C@]3(C1)[C@H](CC2=O)C[C@@H](OC(=O)c1ccccc1)[C@H]1[C@](C)(CO)CCC[C@@]13C [SCOPADULCIOL]
EC50 [1]: 22 µM | EC50 [2]: 32.8 µM | EC50 [3]: 24.4 µM | EC50 [4]: 37.7 µM | EC50 [5]: 35.5 µM | EC50 (NUGC-4): 33.3 µM

CC1(C)[C@@H](O)CC[C@@]2(C)[C@H]1[C@H](OC(=O)c1ccccc1)C[C@H]1CC(=O)[C@]3(C)CC[C@]12C3
EC50 [1]: 19.5 µM | EC50 [2]: 62.9 µM | EC50 [3]: 45.8 µM | EC50 [4]: 57.9 µM | EC50 [5]: 71.7 µM | EC50 (NUGC-4): 123 µM

C[C@@]12CC[C@]3(C1)[C@@H](C[C@@H](OC(=O)c1ccccc1)[C@H]1[C@](C)(CO)CCC[C@@]13C)C[C@@H]2O [DULCIDIOL]
EC50 [1]: 45.3 µM | EC50 [2]: 46 µM | EC50 [3]: 42.6 µM | EC50 [4]: 41.6 µM | EC50 [5]: 29 µM | EC50 (NUGC-4): 105 µM

C=C1C[C@@H](OC(=O)c2ccccc2)C2[C@](C)(CO)CCC[C@]2(C)[C@@H]1CC/C(C)=C/CO (some centres undefined) [SCOPADIOL]
EC50 [1]: 22.8 µM | EC50 [2]: 12.2 µM | EC50 [3]: 8.9 µM | EC50 [4]: 12.2 µM | EC50 [5]: 9.7 µM | EC50 (NUGC-4): 16.6 µM

CC[C@]1(O)C[C@@H]2CN(CCc3c([nH]c4ccccc34)[C@@](C(=O)OC)(c3cc4c(cc3OC)N(C)[C@H]3[C@@](O)(C(=O)OC)[C@H](OC(C)=O)[C@]5(CC)C=CCN6CC[C@]43[C@@H]65)C2)C1 [VINBLASTINE SULFATE]
EC50 [1]: 5.9 µM | EC50 [2]: 6.1 µM | EC50 [3]: 5.3 µM | EC50 [4]: 5.3 µM | EC50 [5]: 6.1 µM | EC50 (NUGC-4): 5.3 µM
